Results from ChEMBL document CHEMBL1139421, “Synthesis and elastase-inhibiting activity of 2-pyridinyl-isothiazol-3(2H)-one 1,1-dioxides” (Bioorg Med Chem, 2008).

What was measured:
Neutrophil elastase = biological target: T1, Neutrophil elastase (Homo sapiens, UniProt P08246); experiment: Inhibition of human leukocyte elastase
T1 sequence (P08246 whole entry): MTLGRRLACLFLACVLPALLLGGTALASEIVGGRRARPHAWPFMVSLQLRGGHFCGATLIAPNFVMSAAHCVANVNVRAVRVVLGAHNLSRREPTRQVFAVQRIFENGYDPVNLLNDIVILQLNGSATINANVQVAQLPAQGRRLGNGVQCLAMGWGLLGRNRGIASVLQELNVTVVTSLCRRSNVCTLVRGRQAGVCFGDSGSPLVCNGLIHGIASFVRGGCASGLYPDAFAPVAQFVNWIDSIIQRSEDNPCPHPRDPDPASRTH
Outline: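 Human leukocyte elastase at 50 ng/ml final, 25 °C, in 50 mM sodium phosphate, 500 mM NaCl, pH 7.8. MeOSuc-Ala-Ala-Pro-Val-pNA at 100 µM final (1.9 Km), with 3.5% DMSO; started with enzyme. Read at 405 nm over 10 min. IC50 from linear steady-state rates: duplicate determinations at 25 and 50 µM, or five concentrations fitted nonlinearly.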

[1] = Inhibition of bovine trypsin; set-up: species or system Bos taurus
Outline: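 Bovine pancreatic trypsin at 12.5 ng/ml final, 25 °C, in 20 mM Tris-HCl, 150 mM NaCl, pH 8.4. Substrate Suc-Ala-Ala-Pro-Arg-pNA at 200 µM final, with 6% DMSO. Started with enzyme; release of pNA read at 405 nm over 10 min. IC50 taken from linear steady-state turnover, duplicate determinations at inhibitor 25 and 50 µM.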

[2] = biological target: Bile salt-activated lipase (Bos taurus) (UniProt P30122); experiment: Inhibition of cholesterol esterase
Cathepsin G = biological target: T2, Cathepsin G (Homo sapiens, UniProt P08311); experiment: Inhibition of human cathepsin G
T2 sequence (P08311 whole entry): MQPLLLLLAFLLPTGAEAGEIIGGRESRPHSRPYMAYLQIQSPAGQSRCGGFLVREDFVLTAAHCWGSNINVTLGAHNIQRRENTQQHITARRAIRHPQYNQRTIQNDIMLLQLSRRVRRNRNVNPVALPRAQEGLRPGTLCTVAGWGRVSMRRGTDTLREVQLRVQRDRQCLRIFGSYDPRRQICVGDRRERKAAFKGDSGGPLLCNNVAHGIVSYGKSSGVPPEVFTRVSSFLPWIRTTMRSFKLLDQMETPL
Outline: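 Human cathepsin G at 2.5 mU/ml final, 25 °C, in 20 mM Tris-HCl, 150 mM NaCl, pH 8.4. Suc-Ala-Ala-Pro-Phe-pNA at 500 µM final, with 1.5% DMSO; started with enzyme. Read at 405 nm over 10 min. IC50 from linear steady-state rate, duplicate determinations at 12.5 µM inhibitor, IC50 = [I]/(v0/v − 1).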

Acetylcholinesterase = Acetylcholinesterase (Homo sapiens, UniProt P22303); experiment: Inhibition of acetylcholinesterase
Outline: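 Acetylcholinesterase in 100 mM sodium phosphate, 100 mM NaCl, pH 7.3. Enzyme, DTNB and test compound (acetonitrile stocks, added acetonitrile) preincubated 15 min at 25 °C. Reaction started with acetylthiocholine; DTNB final 350 µM. Read at 412 nm, 25 °C. Progress curves followed 5 min and fitted by linear regression; IC50 derived from rates with and without inhibitor.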

Procathepsin L = Procathepsin L (Homo sapiens, UniProt P07711); experiment: Inhibition of human cathepsin L
Outline: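 Human cathepsin L at 4 ng/ml final, 37 °C, in 100 mM sodium phosphate pH 6.0, 100 mM NaCl, 5 mM EDTA, 0.01% Brij 35. Enzyme was activated 30 min at 37 °C with 5 mM DTT. Z-Phe-Arg-pNA at 100 µM final, with 3% DMSO; read at 405 nm over 10 min, with linear regression of progress curves.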

[3] = biological target: Angiotensin-converting enzyme (Homo sapiens, UniProt P12821); experiment: Inhibition of human ACE
Outline: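 Human ACE at 86.8 ng/ml final, 37 °C, in 50 mM Tris-HCl, 300 mM NaCl, pH 7.5. Enzyme was preincubated 10 min at 37 °C after dilution. FA-Phe-Gly-Gly at 3 mM final, with 3% DMSO. Absorbance decrease read at 352 nm over 20 min. IC50 from linear steady-state turnover.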

Chain of Procathepsin L (P07711 whole entry): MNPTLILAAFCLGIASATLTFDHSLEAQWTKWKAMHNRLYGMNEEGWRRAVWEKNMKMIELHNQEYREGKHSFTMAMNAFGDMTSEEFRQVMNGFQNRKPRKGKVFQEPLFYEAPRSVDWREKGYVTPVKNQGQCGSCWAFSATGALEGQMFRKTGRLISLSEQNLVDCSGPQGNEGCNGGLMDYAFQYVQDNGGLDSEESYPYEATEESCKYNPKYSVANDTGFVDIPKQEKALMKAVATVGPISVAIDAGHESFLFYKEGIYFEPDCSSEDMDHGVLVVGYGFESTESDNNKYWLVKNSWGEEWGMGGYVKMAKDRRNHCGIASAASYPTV
Chain of Angiotensin-converting enzyme (P12821 whole entry): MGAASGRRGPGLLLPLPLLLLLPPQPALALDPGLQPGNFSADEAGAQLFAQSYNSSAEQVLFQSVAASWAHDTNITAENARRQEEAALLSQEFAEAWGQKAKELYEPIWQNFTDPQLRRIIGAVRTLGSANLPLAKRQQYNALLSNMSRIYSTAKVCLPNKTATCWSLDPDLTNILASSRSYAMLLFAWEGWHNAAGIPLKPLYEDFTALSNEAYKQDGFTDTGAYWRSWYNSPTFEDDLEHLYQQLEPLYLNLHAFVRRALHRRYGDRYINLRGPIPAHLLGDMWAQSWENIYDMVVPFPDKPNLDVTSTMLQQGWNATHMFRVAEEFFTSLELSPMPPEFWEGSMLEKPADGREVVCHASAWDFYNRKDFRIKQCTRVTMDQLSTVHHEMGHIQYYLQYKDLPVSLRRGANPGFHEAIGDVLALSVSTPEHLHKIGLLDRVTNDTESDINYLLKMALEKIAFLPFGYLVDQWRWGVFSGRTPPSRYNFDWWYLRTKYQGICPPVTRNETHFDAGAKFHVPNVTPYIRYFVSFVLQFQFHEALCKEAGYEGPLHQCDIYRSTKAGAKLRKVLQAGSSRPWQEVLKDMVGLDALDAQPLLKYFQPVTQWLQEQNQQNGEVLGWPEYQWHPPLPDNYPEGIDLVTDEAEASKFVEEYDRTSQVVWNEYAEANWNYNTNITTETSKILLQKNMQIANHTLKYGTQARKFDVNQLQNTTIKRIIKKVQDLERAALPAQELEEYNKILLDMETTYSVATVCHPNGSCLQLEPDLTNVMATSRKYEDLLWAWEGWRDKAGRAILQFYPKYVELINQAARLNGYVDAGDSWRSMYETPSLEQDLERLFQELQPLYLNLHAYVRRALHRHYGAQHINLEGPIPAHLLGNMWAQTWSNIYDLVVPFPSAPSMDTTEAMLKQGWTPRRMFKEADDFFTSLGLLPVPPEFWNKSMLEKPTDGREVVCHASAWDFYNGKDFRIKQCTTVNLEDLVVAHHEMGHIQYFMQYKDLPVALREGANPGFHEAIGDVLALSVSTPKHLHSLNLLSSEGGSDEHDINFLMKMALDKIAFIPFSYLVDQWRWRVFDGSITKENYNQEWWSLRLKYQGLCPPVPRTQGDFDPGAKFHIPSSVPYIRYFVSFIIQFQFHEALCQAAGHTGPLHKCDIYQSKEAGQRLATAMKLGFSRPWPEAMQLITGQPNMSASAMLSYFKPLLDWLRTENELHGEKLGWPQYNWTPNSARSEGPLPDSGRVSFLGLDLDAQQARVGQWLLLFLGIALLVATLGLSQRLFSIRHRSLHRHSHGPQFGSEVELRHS
Chain of Bile salt-activated lipase (Bos taurus) (P30122 whole entry, looked up): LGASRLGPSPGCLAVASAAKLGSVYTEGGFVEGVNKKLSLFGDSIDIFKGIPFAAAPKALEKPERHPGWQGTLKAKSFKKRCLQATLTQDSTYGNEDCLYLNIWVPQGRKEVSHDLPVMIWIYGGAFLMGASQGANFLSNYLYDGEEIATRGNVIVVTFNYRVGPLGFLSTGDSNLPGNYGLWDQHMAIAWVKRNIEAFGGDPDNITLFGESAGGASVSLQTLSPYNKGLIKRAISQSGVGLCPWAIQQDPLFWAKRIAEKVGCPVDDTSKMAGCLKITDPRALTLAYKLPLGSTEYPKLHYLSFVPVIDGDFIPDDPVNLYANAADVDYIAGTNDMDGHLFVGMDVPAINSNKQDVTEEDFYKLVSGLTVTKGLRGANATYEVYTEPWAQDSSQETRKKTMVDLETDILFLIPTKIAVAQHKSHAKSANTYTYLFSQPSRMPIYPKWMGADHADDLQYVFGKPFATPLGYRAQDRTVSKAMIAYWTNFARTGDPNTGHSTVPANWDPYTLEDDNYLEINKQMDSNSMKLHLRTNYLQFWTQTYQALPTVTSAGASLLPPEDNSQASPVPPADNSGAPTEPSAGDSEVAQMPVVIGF
Chain of Acetylcholinesterase (P22303 whole entry): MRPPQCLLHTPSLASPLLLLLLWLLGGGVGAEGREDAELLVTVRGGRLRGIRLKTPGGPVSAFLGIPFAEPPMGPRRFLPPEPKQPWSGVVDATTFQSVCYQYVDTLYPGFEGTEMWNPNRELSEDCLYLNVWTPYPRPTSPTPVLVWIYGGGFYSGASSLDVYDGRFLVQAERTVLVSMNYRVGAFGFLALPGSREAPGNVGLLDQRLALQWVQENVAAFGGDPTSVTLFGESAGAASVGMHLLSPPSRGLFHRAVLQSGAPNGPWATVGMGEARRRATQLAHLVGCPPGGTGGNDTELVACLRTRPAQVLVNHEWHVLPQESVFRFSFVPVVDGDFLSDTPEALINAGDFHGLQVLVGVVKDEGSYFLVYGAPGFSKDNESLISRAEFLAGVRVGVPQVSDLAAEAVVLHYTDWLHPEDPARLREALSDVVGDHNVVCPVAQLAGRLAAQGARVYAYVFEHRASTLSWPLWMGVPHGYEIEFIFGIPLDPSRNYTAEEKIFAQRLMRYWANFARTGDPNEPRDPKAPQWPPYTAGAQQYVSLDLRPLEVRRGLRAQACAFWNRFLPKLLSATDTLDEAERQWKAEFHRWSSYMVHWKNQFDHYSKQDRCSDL

Row | Structure (SMILES) | IC50 (Neutrophil elastase) [µM] | IC50 [1] [µM] | IC50 [2] [µM] | IC50 (Cathepsin G) [µM] | IC50 (Acetylcholinesterase) [µM] | IC50 (Procathepsin L) [µM] | IC50 [3] [µM] | Ki (Neutrophil elastase) [µM]
1 | O=C1C2=C(CCCC2)S(=O)(=O)N1c1cccc(Br)n1 | > 100 | > 100 | > 100 | > 100 | > 100 | > 100 | > 100 | –
2 | O=C1C2=C(CCCC2)S(=O)(=O)N1c1ncc(F)cc1F | > 100 | > 100 | > 100 | > 100 | > 100 | > 100 | > 100 | –
3 | O=C1C2=C(CCCC2)S(=O)(=O)N1c1c(F)c(F)nc(F)c1F | 3.1 | > 100 | > 100 | > 100 | > 100 | > 100 | > 100 | –
4 | CC1=C(c2ccccc2)C(=O)N(c2c(F)c(F)nc(F)c2F)S1(=O)=O | 33 | > 100 | > 100 | > 100 | > 100 | > 100 | > 100 | –
5 | O=C1C2=C(CCCC2)S(=O)(=O)N1c1c(F)c(F)c(F)c(F)c1F | > 100 | > 100 | > 100 | > 100 | > 100 | > 100 | > 100 | –
6 | O=C1C2=C(CCCC2)S(=O)(=O)N1c1ccncc1.[O-][Cl+3]([O-])([O-])O | > 100 | > 100 | > 100 | > 100 | > 100 | > 100 | > 100 | –
7 | CC1=C(C)S(=O)(=O)N(c2c(F)c(F)nc(F)c2F)C1=O | > 100 | > 100 | > 100 | > 100 | > 100 | > 100 | > 100 | –
8 | O=C1C2=C(CCCC2)S(=O)(=O)N1c1cccc(Cl)n1 | > 100 | > 100 | > 100 | > 100 | > 100 | > 100 | > 100 | –
9 | O=C1c2ccccc2S(=O)(=O)N1c1c(F)c(F)nc(F)c1F | 0.081 | 7.5 | 11 | 3.7 | > 100 | > 100 | > 100 | 0.028
